Tests used:
Cytochrome P450 2D6 = Cytochrome P450 2D6 (Homo sapiens, UniProt P10635); experiment: Inhibition of human CYP2D6; assay type: ADME
[1] = Oral bioavailability in mouse at 10 mg/kg; assay type: ADME, organism-based; conditions: in vivo
[2] = Plasma clearance in mouse at 3 mg/kg, iv and 10 mg/kg, po; assay type: ADME, organism-based
[3] = target: T1, Nitric oxide synthase, inducible (Mus musculus, UniProt P29477); experiment: Inhibition of mouse iNOS expressed in HEK293 cells assessed as inhibition of nitric oxide production after 18 hrs using 2,3-diaminonaphthalene by fluorescence assay; assay type: cell-based
T1 sequence (P29477 whole entry): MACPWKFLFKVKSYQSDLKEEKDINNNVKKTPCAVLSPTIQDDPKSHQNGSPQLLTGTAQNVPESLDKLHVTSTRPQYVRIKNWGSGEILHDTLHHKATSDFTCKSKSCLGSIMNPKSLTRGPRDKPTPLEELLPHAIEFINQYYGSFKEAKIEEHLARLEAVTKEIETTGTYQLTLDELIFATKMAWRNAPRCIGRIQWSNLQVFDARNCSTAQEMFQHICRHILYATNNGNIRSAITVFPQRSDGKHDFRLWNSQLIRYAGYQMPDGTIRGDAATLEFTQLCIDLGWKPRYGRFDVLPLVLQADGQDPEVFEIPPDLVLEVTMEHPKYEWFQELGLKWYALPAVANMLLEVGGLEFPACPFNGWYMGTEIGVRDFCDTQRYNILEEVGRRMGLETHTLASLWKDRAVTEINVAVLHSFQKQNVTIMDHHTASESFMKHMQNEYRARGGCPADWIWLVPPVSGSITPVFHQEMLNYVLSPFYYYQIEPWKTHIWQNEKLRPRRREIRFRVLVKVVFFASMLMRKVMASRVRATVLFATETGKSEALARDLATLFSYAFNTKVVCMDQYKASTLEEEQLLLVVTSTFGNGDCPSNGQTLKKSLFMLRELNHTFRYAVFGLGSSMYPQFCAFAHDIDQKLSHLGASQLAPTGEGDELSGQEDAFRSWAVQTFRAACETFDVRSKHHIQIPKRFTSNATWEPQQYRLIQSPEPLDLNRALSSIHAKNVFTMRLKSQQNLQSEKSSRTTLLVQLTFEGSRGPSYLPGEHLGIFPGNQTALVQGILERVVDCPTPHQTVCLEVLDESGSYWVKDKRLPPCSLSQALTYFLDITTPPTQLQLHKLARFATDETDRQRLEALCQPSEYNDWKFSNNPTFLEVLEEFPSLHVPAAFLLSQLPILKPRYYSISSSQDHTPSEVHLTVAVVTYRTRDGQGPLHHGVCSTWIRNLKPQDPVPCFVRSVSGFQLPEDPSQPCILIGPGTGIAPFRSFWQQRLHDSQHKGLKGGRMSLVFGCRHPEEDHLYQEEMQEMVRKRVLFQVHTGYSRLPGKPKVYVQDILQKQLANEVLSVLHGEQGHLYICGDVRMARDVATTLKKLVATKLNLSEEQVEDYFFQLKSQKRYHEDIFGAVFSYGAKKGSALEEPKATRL
Outline: (§1)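 HEK293 cells grown to ~70% confluence in DMEM/10% FBS with pen/strep, transiently transfected with 10 μg human or murine iNOS plasmid plus Fugene 6 for 4 h at 37 °C, 10% CO2. Cells replated at 5e5 cells/mL and dosed with compound at once; 1400W (100 μM final) as positive control. After 18 h, DAN (10 μg/mL final) in HCl (0.1 N final) added for 20 min at room temperature. Fluorescence read after NaOH (0.12 N final).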

[4] = Cmax in mouse at 3 mg/kg, iv and 10 mg/kg, po; assay type: ADME, organism-based; conditions: in vivo
Cytochrome P450 1A2 = target: T2, Cytochrome P450 1A2 (Homo sapiens, UniProt P05177); experiment: Inhibition of human CYP1A2; assay type: ADME
T2 sequence (P05177 whole entry): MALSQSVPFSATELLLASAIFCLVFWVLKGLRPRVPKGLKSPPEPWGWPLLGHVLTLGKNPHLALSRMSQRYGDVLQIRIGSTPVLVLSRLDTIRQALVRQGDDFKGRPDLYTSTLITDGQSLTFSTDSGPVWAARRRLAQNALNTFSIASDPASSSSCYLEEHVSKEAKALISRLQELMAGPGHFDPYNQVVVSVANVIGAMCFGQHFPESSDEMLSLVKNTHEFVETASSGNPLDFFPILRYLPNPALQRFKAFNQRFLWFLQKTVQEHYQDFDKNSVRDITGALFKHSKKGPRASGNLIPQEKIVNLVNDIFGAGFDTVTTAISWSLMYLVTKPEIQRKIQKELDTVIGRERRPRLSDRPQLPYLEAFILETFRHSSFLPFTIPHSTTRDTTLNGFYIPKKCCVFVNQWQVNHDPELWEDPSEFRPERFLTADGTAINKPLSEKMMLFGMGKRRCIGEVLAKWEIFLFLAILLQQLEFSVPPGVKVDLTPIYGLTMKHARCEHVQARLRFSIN

[5] = target: Nitric oxide synthase, inducible (Homo sapiens, UniProt P35228); experiment: Inhibition of human iNOS expressed in HEK293 cells assessed as inhibition of nitric oxide production after 18 hrs using 2,3-diaminonaphthalene by fluorescence assay; assay type: cell-based; outline: as §1
Nitric oxide synthase 1 = Nitric oxide synthase 1 (Homo sapiens, UniProt P29475); experiment: Inhibition of human nNOS expressed in HEK293 cells assessed as inhibition ionomycin induced nitric oxide production incubated for 24 hrs measured after 18 hrs of ionomycin challenge using 2,3-diaminonaphthalene by fluorescence assay; assay type: cell-based
Outline: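 HEK293 cells transfected for 4 h at 37 °C with human nNOS (10 μg) or human eNOS (15 μg) plasmid (Fugene 6, 3:1). Cells replated at 5e5 cells/mL and dosed with compound at once; SEITU (100 μM final) as positive control. After 24 h, cells activated with A23187 (83 nM final) for eNOS or ionomycin (30 μM final) for nNOS. NO read 18 h later as nitrite-DAN fluorescence.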

Cytochrome P450 2C9 [6] = target: T3, Cytochrome P450 2C9 (Homo sapiens, UniProt P11712); experiment: Inhibition of human CYP2C9 at >60 uM; assay type: ADME
[7] = Half life in mouse at 3 mg/kg, iv and 10 mg/kg, po; conditions: in vivo
Cytochrome P450 2C9 [8] = target: T3, Cytochrome P450 2C9; experiment: Inhibition of human CYP2C9; assay type: ADME
[9] = target: Voltage-gated inwardly rectifying potassium channel KCNH2 (Homo sapiens, UniProt Q12809); experiment: Inhibition of human ERG at >30 uM by patch clamp assay
[10] = Half life in mouse at 10 mg/kg, po; assay type: ADME, organism-based; design: dose 10 mg/kg, route oral; conditions: in vivo
Liver = experiment: Half life in mouse liver microsomes assessed as formation of oxidation product and glucuronide conjugate; assay type: ADME, Microsome
Outline: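 Mouse liver microsomes run under combined phase I oxidation and phase II glucuronide conjugation; half-life reported in minutes.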

[11] = AUC in mouse at 3 mg/kg, iv and 10 mg/kg, po; assay type: ADME, organism-based; conditions: plasma
Cytochrome P450 2C19 = Cytochrome P450 2C19 (Homo sapiens, UniProt P33261); experiment: Inhibition of human CYP2C19 at >60 uM; assay type: ADME
[12] = Cmax in mouse 10 mg/kg, po; assay type: ADME, organism-based; design: dose 10 mg/kg, route oral; conditions: in vivo
Cytochrome P450 3A4 = Cytochrome P450 3A4 (Homo sapiens, UniProt P08684); experiment: Inhibition of human CYP3A4 at >60 uM; assay type: ADME

Chain of Nitric oxide synthase 1 (P29475 whole entry): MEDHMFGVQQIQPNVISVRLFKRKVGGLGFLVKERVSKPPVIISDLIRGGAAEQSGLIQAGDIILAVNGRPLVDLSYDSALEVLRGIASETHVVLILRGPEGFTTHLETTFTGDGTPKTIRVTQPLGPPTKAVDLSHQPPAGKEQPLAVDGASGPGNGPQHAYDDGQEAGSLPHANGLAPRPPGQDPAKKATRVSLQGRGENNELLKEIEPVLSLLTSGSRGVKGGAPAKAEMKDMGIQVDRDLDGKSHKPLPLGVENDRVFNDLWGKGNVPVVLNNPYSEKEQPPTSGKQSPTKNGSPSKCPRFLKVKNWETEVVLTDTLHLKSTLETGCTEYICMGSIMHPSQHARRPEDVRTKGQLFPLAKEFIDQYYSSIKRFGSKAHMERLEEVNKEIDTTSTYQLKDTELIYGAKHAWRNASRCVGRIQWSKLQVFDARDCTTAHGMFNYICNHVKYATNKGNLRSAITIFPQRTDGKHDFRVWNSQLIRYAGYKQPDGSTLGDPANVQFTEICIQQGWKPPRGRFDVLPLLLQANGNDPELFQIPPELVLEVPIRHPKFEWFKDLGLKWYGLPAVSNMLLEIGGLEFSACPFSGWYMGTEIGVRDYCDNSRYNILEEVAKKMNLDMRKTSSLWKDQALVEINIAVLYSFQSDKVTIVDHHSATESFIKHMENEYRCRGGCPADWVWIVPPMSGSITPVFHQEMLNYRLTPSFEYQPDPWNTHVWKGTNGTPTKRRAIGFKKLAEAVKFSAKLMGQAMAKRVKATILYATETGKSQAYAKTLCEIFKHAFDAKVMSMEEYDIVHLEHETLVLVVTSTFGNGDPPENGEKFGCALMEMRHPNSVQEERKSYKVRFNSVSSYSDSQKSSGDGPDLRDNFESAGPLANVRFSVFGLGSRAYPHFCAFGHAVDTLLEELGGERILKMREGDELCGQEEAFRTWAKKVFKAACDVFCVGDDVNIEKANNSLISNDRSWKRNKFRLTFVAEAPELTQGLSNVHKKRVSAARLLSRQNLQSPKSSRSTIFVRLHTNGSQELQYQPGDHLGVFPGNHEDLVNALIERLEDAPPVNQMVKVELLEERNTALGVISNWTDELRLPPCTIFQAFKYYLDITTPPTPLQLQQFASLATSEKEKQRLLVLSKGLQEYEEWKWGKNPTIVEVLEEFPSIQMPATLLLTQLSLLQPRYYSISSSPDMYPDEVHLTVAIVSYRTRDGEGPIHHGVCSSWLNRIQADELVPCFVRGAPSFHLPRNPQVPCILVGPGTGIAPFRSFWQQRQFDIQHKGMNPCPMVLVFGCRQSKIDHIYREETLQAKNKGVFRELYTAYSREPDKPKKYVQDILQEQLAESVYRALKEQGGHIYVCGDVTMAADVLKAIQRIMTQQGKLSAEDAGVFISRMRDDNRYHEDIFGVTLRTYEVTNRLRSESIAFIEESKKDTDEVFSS
T3 sequence (P11712 whole entry): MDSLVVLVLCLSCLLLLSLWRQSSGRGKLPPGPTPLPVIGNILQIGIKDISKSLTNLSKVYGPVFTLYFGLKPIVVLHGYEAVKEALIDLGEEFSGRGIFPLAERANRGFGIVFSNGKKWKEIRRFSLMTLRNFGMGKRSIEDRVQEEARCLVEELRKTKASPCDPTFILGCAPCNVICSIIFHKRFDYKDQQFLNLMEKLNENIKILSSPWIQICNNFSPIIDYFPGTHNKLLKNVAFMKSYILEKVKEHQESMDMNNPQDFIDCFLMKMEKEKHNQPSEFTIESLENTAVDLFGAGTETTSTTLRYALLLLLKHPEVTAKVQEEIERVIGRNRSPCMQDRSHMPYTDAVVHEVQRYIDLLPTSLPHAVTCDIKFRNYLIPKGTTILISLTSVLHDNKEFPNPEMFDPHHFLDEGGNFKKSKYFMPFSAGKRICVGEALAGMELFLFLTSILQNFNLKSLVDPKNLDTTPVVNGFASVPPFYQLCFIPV
Chain of Nitric oxide synthase, inducible (Homo sapiens, UniProt P35228) (P35228 whole entry): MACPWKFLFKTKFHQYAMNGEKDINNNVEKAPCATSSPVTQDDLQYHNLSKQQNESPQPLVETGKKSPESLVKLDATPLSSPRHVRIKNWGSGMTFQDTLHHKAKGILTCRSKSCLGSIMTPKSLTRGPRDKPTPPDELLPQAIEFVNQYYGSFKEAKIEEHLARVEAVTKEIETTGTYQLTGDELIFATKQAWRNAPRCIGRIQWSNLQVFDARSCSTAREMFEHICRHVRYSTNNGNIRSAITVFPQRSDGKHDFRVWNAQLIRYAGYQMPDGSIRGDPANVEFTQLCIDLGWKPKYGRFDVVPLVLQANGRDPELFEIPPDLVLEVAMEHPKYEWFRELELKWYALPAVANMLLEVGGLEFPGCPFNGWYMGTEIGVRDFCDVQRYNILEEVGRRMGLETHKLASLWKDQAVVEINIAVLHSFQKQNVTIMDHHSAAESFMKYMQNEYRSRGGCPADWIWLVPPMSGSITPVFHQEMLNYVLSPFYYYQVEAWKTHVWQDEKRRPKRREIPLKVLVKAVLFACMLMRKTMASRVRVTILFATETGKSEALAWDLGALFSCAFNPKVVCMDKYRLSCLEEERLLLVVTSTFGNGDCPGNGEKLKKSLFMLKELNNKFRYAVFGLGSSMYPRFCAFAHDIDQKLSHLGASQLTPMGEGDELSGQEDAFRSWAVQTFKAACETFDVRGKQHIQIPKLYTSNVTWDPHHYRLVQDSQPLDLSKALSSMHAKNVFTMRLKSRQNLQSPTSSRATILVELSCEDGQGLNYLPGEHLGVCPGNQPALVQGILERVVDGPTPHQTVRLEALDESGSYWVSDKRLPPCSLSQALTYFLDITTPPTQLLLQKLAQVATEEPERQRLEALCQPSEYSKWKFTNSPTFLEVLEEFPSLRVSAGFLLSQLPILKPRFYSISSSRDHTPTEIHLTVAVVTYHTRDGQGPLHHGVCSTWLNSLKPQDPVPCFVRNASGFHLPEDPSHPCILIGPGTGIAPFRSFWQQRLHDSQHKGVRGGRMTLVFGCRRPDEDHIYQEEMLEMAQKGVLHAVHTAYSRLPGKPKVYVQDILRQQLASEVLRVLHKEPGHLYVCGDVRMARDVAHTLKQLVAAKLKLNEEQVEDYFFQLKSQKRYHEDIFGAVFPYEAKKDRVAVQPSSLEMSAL
Chain of Cytochrome P450 2D6 (P10635 whole entry): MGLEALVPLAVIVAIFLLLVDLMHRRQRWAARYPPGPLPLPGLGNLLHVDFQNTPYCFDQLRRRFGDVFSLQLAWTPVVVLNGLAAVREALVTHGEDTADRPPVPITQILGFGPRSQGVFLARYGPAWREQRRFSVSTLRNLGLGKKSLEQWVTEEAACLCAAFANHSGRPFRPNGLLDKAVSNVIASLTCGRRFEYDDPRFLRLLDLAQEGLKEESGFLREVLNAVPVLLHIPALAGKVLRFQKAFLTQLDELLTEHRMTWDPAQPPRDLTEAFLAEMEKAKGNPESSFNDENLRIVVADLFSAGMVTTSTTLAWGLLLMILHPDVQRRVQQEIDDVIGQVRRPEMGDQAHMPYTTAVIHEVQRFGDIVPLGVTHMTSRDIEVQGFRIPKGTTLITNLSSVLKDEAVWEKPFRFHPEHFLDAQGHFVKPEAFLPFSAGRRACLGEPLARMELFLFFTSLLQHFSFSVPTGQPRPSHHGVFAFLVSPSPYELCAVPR
Chain of Voltage-gated inwardly rectifying potassium channel KCNH2 (Q12809 whole entry): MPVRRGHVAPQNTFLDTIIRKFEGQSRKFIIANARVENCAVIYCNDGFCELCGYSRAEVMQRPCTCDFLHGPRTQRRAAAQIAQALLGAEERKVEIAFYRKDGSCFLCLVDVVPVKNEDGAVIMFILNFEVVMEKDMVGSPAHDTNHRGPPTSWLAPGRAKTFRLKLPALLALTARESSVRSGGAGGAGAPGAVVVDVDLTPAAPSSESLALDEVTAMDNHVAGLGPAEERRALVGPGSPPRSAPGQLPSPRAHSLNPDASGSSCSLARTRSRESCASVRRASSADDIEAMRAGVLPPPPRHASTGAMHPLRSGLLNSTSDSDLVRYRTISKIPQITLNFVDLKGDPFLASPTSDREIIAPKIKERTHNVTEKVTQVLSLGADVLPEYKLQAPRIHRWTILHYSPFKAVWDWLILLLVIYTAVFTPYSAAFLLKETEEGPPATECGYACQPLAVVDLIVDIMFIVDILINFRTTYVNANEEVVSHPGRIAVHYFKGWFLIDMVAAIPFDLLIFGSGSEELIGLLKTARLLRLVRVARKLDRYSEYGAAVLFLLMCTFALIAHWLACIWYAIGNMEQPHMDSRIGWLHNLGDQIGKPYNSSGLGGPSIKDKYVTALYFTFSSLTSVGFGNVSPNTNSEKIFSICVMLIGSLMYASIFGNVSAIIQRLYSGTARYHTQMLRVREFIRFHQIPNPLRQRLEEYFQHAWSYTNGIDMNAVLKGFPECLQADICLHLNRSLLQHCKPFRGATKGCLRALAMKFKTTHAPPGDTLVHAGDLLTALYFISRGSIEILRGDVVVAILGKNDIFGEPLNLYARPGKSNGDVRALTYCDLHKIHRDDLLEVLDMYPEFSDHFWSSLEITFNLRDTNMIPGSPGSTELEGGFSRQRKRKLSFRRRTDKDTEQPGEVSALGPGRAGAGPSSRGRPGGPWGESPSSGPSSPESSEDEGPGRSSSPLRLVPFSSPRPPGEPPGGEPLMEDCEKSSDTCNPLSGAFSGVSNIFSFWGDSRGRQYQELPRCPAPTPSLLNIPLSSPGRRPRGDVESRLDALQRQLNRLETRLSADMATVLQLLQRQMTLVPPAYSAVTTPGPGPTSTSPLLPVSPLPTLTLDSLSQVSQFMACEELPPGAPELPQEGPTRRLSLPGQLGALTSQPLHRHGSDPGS

Structure (SMILES) | EC50 (Cytochrome P450 2D6) [µM] | bioavailability [1] [%] | clearance [2] [mL/min/kg] | EC50 [3] [µM] | Cmax [4] [ng/mL] | EC50 (Cytochrome P450 1A2) [µM] | EC50 [5] [µM] | EC50 (Nitric oxide synthase 1) [µM] | inhibition (INH) (Cytochrome P450 2C9 [6]) [%] | half-life [7] [h] | EC50 (Cytochrome P450 2C9 [8]) [µM] | half-life [10] [h] | t1/2 (Liver) [h] | AUC [11] [ng·h/mL] | inhibition (INH) (Cytochrome P450 2C19) [%] | Cmax [12] [ng/mL] | inhibition (INH) (Cytochrome P450 3A4) [%] | inhibition (INH) [9] [%]
O=c1cc(Cn2c(C3CCC3)nc3nccnc32)c2ccc(F)c(F)c2[nH]1 | > 100 | 62 | 4.5 | 0.43 | 15000 | > 100 | 0.091 | 0.3 | < 50 | 2.1 | > 60 | 2.3 | > 2 | – | – | – | – | < 50
CC(C)Cc1nc2nccnc2n1Cc1cc(=O)[nH]c2c(F)c(F)ccc12 | > 100 | 39 | 6.1 | 0.44 | – | > 100 | 0.088 | 0.3 | – | 6 | 29 | 1.8 | 0.783 | 11000 | < 50 | 3700 | < 50 | < 50
CC(C)Cc1nc2ccccc2n1Cc1cc(=O)[nH]c2c(F)c(F)ccc12 | – | 81 | 12 | 3.1 | 8700 | – | 0.38 | 0.69 | – | 1.7 | – | 5.2 | 1.83 | 13300 | – | – | – | –

More lines, in order of falling EC50 [3], values ahead:

EC50 (Cytochrome P450 2D6) [µM] | bioavailability [1] [%] | clearance [2] [mL/min/kg] | EC50 [3] [µM] | Cmax [4] [ng/mL] | EC50 (Cytochrome P450 1A2) [µM] | EC50 [5] [µM] | EC50 (Nitric oxide synthase 1) [µM] | inhibition (INH) (Cytochrome P450 2C9 [6]) [%] | half-life [7] [h] | EC50 (Cytochrome P450 2C9 [8]) [µM] | half-life [10] [h] | t1/2 (Liver) [h] | AUC [11] [ng·h/mL] | inhibition (INH) (Cytochrome P450 2C19) [%] | Cmax [12] [ng/mL] | inhibition (INH) (Cytochrome P450 3A4) [%] | Structure (SMILES) | inhibition (INH) [9] [%]
> 100 | 55 | 6.2 | 3.3 | 8800 | 35 | 0.22 | 3 | – | 4 | 22 | 2.3 | > 2 | 15000 | – | – | – | O=c1cc(Cn2c(C3CC(F)(F)C3)nc3nccnc32)c2cccc(F)c2[nH]1 | –
> 100 | 91 | 5.9 | 1.3 | – | > 100 | 0.19 | 4.6 | < 50 | 1.3 | > 60 | 3.1 | > 2 | 25000 | < 50 | 15000 | < 50 | O=c1cc(Cn2c(C3CCC3)nc3nccnc32)c2cccc(F)c2[nH]1 | –

Reference: ChEMBL document CHEMBL1800057, “Discovery of dual inducible/neuronal nitric oxide synthase (iNOS/nNOS) inhibitor development candidate 4-((2-cyclobutyl-1H-imidazo[4,5-b]pyrazin-1-yl)methyl)-7,8-difluoroquinolin-2(1H)-one (KD7332) part 2: identification of a novel, potent, and selective series of benzimidazole-quinolinone …” (J Med Chem, 2010)
